This is a sample that favours compounds with a hit; in the whole collection about 0.98% have one here.
S1P3 antag – S1P3 receptor antagonists, primary screen, cell-based; CHO S1P3 NFAT-BLA reporter, FRET fluorescence, antagonist mode; inhibition, % at 4.98 µM; 0.27% of 170,000 active;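 active = inhibition above the plate cutoff, the mean inhibition of test wells on that plate plus 3 SD, cut at about 28% in these data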;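 also: cells challenged with S1P at its EC80 of 0.8 µM; blue over green emission ratio from cleaved BLA substrate after 4 h stimulation; 0% = S1P-stimulated wells and 100% = unstimulated DMSO-only wells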
Target sequence (Q99500 whole entry, looked up): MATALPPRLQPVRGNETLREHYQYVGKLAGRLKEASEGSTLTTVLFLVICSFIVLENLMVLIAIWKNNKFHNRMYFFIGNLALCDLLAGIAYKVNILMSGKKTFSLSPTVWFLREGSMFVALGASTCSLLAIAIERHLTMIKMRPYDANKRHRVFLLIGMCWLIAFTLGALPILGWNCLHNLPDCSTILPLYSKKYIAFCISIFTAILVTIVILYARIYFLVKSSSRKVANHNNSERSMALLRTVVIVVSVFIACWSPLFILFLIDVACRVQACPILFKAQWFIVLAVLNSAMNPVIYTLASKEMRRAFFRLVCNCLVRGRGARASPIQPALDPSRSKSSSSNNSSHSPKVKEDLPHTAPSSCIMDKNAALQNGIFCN
BB579 growth dn – growth inhibitors of yeast BB579 in restrictive medium, primary screen, yeast lifespan-shortening project, S. cerevisiae; OD615, 48 h; inhibition, % at 10 µM; 0.51% of 140,000 active; AID 804, 2007;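 active = inhibition above a set limit, 3 SD over the mean compound inhibition, cut at about 44% in these data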
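Detection: OD615 turbidity measurement; Material: Saccharomyces cerevisiae DeaD strain BB579, replicative lifespan model yeast; Timing: 48 h exposure, 30 °C; Doses: single 10 µM dose; Medium: CSMM-D restrictive synthetic medium containing dextrose (glucose); Controls: amphotericin B at 10 µg/mL as positive control.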
Yeast life ext – compounds extending yeast replicative lifespan, primary screen, S. cerevisiae, OD615. S. cerevisiae growth with nicotinamide; deaD strain in restrictive glucose medium. inhibition of the nicotinamide effect, % at 10 µM. 0.68% of 130,000 active;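 active = inhibition above a set limit, placed 3 SD over the median of all compounds, cut at about 26% in these data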;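 also: 0% = nicotinamide-treated wells and 100% = cells grown without nicotinamide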
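Buffer or medium: CSMM-D glucose medium, restrictive; test system: modified budding yeast, DeaD strain; compound: single dose 10 µM compound, 0.25% DMSO; schedule: culture preincubation 4 h, compound exposure 48 h, both 30 °C; detection: optical density (absorbance) at 615 nm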
Active calls of the source: *; . = no result given.

SMILES	S1P3 antag	BB579 growth dn	Yeast life ext
COC(=O)C(CCSC)NC(=O)CNS(=O)(=O)c1ccc(Br)cc1 (stereo unspecified)	.	-26.4	-2.2
CC(C)c1ccc(C(=O)NC(=S)Nc2ccc3[nH]c(=O)[nH]c3c2)cc1	-4.4	.	.
COc1ccc(C2SCC(=O)N2C)cc1 (stereo unspecified)	.	-30.3	-1.5
Cc1ccc(NC(=S)Nc2ccc(OC(F)F)c(Cl)c2)cc1Cl	13.1	-36.2	-4.4
COc1ccc(C(=O)c2cnc[nH]2)cc1OC	2.3	.	.
O=C(N/N=C/c1cc(Cl)cc([N+](=O)[O-])c1O)C1CC1	-3.6	.	.
COc1cc(NC(=O)CN2CCN(c3ccccc3F)CC2)cc(OC)c1	25.5	-35.0	-6.9
O=C(c1ccc(-c2ccccc2)cc1)c1ccccc1C(=O)N1CCOCC1	.	-43.3	-24.4
O=C(NC(=S)NNC(=O)c1cnccn1)c1ccc(Cl)cc1	12.1	.	.
COc1cccc(NC(=O)N2CCCC2C(=O)Nc2ccc3c(c2)OCCO3)c1 (stereo unspecified)	-9.6	.	.
O=C(CCCC(=O)N(CC(=O)NC1CCCC1)Cc1ccc(F)cc1)Nc1ccccn1	1.0	-29.9	33.8
CCOc1ccc(S(=O)(=O)N2CCN(S(=O)(=O)c3ccc(OCC)cc3)C(C)C2)cc1 (stereo unspecified)	70.8*	-37.1	.
Cc1cccc(/N=C/c2c(O)ccc3oc4c(c23)CCCC4)n1	6.1	-14.6	30.8*
Cc1cc(=O)[nH]c(SCc2nc3ccccc3s2)n1	8.6	45.5*	-13.4
COC(=O)c1c(NC(=O)c2ccco2)sc2c1C(C(=O)OC)CC2 (stereo unspecified)	54.5*	-4.8	-16.3
CCOC(=O)c1c(/N=C/C2=C(O)CCCC2=O)sc(C)c1C	-6.8	-33.3	-4.8
C(=N\Nc1nn2cnnc2c2ccccc12)/c1ccco1	-15.7	.	.
C=C(C(=O)c1ccccc1)C(CC(=O)c1ccccc1)c1ccccc1 (stereo unspecified)	-10.2	-15.4	38.8*
CCOC(=O)C1=C(O)/C(=C/c2ccc(CNC(=O)C(=O)Nc3ccc(C)cc3)o2)N=C1C	.	-11.1	-9.0
COc1ccc(C(C)NC(=O)c2ccccc2)cc1 (stereo unspecified)	.	-63.1	83.7*
Cc1c2cc(O)c(=O)cc-2oc2cc(O)c(O)cc12	7.1	72.7*	-6.0
CN(Cc1c(F)cccc1Cl)c1ccc(S(=O)(=O)N2CCOCC2)cn1	28.4	-44.1	-17.5
Cc1cccc(OCC(=O)Nc2ccccc2N2CCN(C(=O)C(C)C)CC2)c1C	18.3	-30.0	-4.7
COc1ccc(Nc2ncnc3c2cnn3-c2ccccc2)cc1OC	22.6	-9.7	-6.6
Nc1nnc(CCS(=O)(=O)c2ccc(Cl)cc2)s1	.	-20.4	-6.1
SMILES	S1P3 antag	BB579 growth dn	Yeast life ext
CN1C/C(=C/c2cccnc2)C(=O)/C(=C/c2cccnc2)C1	-18.5	-13.7	51.2*
CCN(CC)c1ccc(C(=O)O)cc1	-13.7	-13.6	2.5
CC1(C)CC(=O)C2=C(C1)OC(N)=C([N+](=O)[O-])C2c1cccs1 (stereo unspecified)	2.4	-20.5	27.6*
Cc1nn(-c2cccc(C(F)(F)F)c2)c(Cl)c1/C=N/Nc1cccc(C(=O)O)c1	-7.7	94.0*	-10.4
Cc1ccc2[nH]c(-c3ccccc3)cc(=O)c2c1	60.5*	-31.1	-23.8
CC(NC(=O)CCc1ccc(S(=O)(=O)NC2CCCCC2)cc1)c1ccccc1 (stereo unspecified)	.	-49.6	-3.0
O=C(Nc1cccc(N=Cc2cc(Cl)cc(Br)c2O)c1)c1ccco1	-6.8	56.3*	7.3
CCN1C(=O)/C(=C\N(C)C)NC1=S	14.5	4.2	3.4
CCCC(=O)C1C(=O)CC(C)(C)C(c2cc(C)no2)C1=O (stereo unspecified)	-2.0	-47.7	55.9*
CN(C)c1ccc([C@@H]2[C@@H]([N+](=O)[O-])[C@H]3C=Cc4ccccc4N3[C@H]2C(=O)c2ccc(Cl)cc2)cc1	-0.4	-8.6	32.0*
CCCN1C2=NS(=O)(=O)CCN2c2ccccc21	-0.7	-32.5	-13.8
CC1=NNC(=O)C1CCC(=O)N/N=C/c1ccc(Cl)cc1Cl (stereo unspecified)	0.9	.	.
Cc1ccc(/C=C/C(=O)c2cc(Br)ccc2OC(=O)c2ccco2)cc1	.	-41.4	-7.4
CCCc1cc(=O)[nH]c(SCc2nc3ccccc3s2)n1	.	-20.3	-15.0
Fc1cc(NC(=S)NCc2ccc(CNC(=S)Nc3ccc(Cl)c(F)c3)cc2)ccc1Cl	8.4	.	.
CCn1c2ccc(C)cc2c2nc3cc(C(=O)O)ccc3nc21	22.2	95.8*	-14.7
COc1ccccc1OCC(=O)Nn1c(=S)[nH]c2ncccc2c1=O	-14.0	-31.9	-1.2
CC(C)(C)N/N=C/c1cc(Cl)cc([N+](=O)[O-])c1O	0.1	91.9*	-7.8
Cc1ccc(O)c(C(=O)c2cc(C#N)c(=O)n(CC3CCCO3)c2)c1 (stereo unspecified)	-101.5	-38.2	-3.1
Cc1cccc(/C=C/C(=O)c2cc(Br)ccc(=O)c2O)c1	.	94.8*	-14.3
CC[n+]1c(/C=C/Nc2ccccc2)sc2ccccc21	.	-9.0	5.4
Cc1cc(/C=N/n2cnnc2)c(C)n1-c1ccc(OCc2ccc(F)cc2)cc1	76.9*	-16.4	-6.7
CC(C)N1C/C(=C/c2ccsc2)C(=O)/C(=C/c2ccsc2)C1	4.0	-30.5	14.6
C=CCn1c(O)c(C(CC)=Nc2ccccc2NC(=O)CC)c(=O)[nH]c1=O	-25.5	0.9	-0.4
Cc1ccc(OC(=S)Nc2ccccc2)c(C)c1	.	-36.1	.
SMILES	S1P3 antag	BB579 growth dn	Yeast life ext
CCN1/C(=C/C=C/C=C/c2sc3ccccc3[n+]2CC)Sc2ccccc21	-2.7	83.7*	14.4
COC(=O)c1c(NC(=O)C(C)C)sc2c1C(C(=O)OC)CC2 (stereo unspecified)	.	-12.8	.
O=C(CCCCCCCC(=O)c1ccccc1)c1ccccc1	-14.2	.	.
O=[N+]([O-])c1cccc(S(=O)(=O)N2CCC(c3nc(-c4ccncc4)no3)CC2)c1	.	-31.1	-8.1
CSc1nnc(C)c(=O)n1COC(=O)c1ccc(S(=O)(=O)N2CCOCC2)cc1	-11.1	-20.2	-3.9
O=C(Nc1ccccc1)C1CC(O)CN1S(=O)(=O)c1ccc([N+](=O)[O-])cc1 (stereo unspecified)	-2.1	.	.
CCS(=O)(=O)Nc1ccc(-c2cc(-c3ccccc3)c3cc(C)ccc3n2)cc1	-1.7	-41.0	1.4
CC1=N/C(=C/c2cccnc2)C(=O)O1	-9.6	.	.
CCOc1ccc(C(=O)/C=C/c2ccc(OC)c(OC)c2)cc1	-2.2	.	.
COc1ccc(/C=C2/C(=O)N(Cc3ccccc3)N=C2C)cc1	-5.6	-56.4	26.7*
CCOc1ccccc1N1CCN(CC(=O)N(CC(C)C)c2c(N)n(CC(C)C)c(=O)[nH]c2=O)CC1	-7.6	.	.
Nc1ccc(O)c2c1C(=O)c1ccccc1C2=O	-9.4	69.4*	-4.8
O=C(Oc1ccccc1)c1ccccc1OS(=O)(=O)c1ccccc1	.	-48.2	-10.7
CC(=NCCN1CCN(C(C)=C2C(=O)c3ccccc3C2=O)CC1)C1=C(O)CC(C)(C)CC1=O	-0.2	-41.3	30.8*
COC(=O)c1c(NC(=O)CN2C(=O)c3ccccc3C2=O)sc(Cc2ccc3c(c2)OCO3)c1C	10.3	3.4	4.8
CCOC(=O)C1(Cc2ccccc2)CCN(Cc2cc(=O)c3ccccc3[nH]2)CC1	-3.3	.	.
CCOC(=O)c1ccc(NC(=O)CC2C(=O)N(c3ccc(F)cc3)C(=O)N2CCCOC)cc1 (stereo unspecified)	.	-27.0	-24.2
